The target in series [1] is T1, Amine oxidase [flavin-containing] A (Homo sapiens, UniProt P21397).
T1 sequence (P21397 whole entry): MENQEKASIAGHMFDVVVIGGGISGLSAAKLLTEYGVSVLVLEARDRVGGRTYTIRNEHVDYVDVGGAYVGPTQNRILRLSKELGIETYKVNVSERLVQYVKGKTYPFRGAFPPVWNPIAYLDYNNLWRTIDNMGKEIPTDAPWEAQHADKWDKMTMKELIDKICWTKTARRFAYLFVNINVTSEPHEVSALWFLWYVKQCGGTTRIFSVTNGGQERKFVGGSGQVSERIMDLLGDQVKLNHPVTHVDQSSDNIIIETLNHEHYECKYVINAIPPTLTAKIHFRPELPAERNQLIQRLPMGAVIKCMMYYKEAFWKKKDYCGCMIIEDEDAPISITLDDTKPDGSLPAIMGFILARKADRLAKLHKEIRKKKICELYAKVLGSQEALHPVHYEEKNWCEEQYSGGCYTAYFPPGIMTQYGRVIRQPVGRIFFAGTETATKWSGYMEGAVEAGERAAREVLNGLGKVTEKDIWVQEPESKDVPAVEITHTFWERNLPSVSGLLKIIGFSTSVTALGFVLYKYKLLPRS
As to the kind of experiment: Inhibition of recombinant MAO-A (unknown origin) expressed in baculovirus infected BTI cells assessed as reduction in 4-hydroxyquinoline level using kynuramine as a substrate at 1 uM incubated for 20 mins by discontinuous fluorimetric assay relative to control. The procedure, abridged:
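Discontinuous fluorimetric assay with recombinant membrane-bound MAO-A and kynuramine at two-fold KM (KM = 30 μM). Test compound at 1 μM, from a 1 mM DMSO stock. Incubated 20 min at 37 °C, stopped with 2 N NaOH. 4-hydroxyquinoline read at ex 320 nm / em 405 nm. Percent inhibition against no-inhibitor control, mean ± SD of two independent experiments in duplicate.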

In series [2] the target is T2, Amine oxidase [flavin-containing] B (Homo sapiens, UniProt P27338).
T2 sequence (P27338 whole entry): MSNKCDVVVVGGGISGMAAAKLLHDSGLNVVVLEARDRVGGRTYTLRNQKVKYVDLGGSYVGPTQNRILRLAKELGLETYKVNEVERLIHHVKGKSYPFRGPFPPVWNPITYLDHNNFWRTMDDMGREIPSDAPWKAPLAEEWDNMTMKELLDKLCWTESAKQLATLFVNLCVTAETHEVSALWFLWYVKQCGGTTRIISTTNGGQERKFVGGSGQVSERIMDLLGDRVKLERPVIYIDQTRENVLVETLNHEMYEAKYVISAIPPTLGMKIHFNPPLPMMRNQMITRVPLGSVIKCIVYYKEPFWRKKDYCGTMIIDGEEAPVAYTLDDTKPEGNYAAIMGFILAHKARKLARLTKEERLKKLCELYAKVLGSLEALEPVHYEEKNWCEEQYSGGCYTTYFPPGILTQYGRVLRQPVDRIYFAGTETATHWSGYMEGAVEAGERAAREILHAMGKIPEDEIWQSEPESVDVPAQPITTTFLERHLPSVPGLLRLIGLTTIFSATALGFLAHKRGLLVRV
As to the kind of experiment: Inhibition of recombinant MAO-B (unknown origin) expressed in baculovirus infected BTI cells assessed as reduction in 4-hydroxyquinoline level using kynuramine as a substrate at 1 uM incubated for 20 mins by discontinuous fluorimetric assay relative to control. The conditions noted are these: read-out: INH.

For series [3], the target named is T3, Acetylcholinesterase (Electrophorus electricus, UniProt O42275). As to the kind of experiment: Inhibition of electric eel AChE using […] as a substrate and measured for 125 sec by DTNB based Ellman's method. A general note: DTNB colorimetry detects thiols as they appear.
T3 sequence (O42275 whole entry): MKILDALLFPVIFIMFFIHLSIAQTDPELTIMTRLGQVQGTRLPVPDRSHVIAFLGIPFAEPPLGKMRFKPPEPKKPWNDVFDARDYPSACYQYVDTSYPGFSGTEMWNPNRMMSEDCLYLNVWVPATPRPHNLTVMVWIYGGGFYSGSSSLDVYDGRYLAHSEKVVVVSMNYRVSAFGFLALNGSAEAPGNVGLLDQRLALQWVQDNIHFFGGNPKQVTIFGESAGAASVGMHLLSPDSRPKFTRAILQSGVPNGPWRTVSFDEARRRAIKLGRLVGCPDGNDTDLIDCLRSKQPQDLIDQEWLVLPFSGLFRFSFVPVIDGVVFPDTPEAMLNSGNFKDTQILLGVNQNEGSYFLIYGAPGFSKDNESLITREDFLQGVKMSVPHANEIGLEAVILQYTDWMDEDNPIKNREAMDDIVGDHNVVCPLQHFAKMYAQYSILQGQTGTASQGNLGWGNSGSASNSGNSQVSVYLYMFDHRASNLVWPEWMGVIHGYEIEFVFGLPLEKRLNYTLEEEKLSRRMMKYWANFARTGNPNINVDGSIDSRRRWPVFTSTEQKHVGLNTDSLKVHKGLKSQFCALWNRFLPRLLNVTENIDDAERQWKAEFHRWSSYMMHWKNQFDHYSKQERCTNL
Series [4] addresses T4, Cholinesterase (Equus caballus, UniProt P81908). As to the kind of experiment: Inhibition of Equine serum BuChE using S-butyrylthiocholine iodide as a substrate and measured for 125 sec by DTNB based Ellman's method.
Series [5] deals with T3, Acetylcholinesterase. As to the kind of experiment: Inhibition of electric eel AChE using […] as a substrate and measured upto 180 sec by DTNB based Ellman's method.
Series [6] has as its target T4, Cholinesterase. As to the kind of experiment: Inhibition of Equine serum BuChE assessed as inhibitory constants for binding the enzyme-substrate complex using S-butyrylthiocholine iodide as a substrate by Cornish-Bowden plot analysis. The procedure, abridged:
(§1)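 Equine BuChE, Ellman method: 50 μM phosphate buffer pH 8.0, 0.975 mM DTNB, 1.25% DMSO, 25 °C, read at 405 nm over 125 s. Runs used 5 butyrylthiocholine levels (1/4 to 4 × KM) and 3–4 inhibitor levels giving roughly 30–80% inhibition. KM and Vmax came from nonlinear regression. Mode of inhibition and constants came from Cornish-Bowden plots.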

In series [7] the target is Cholinesterase (Equus caballus) (UniProt P81908). As to the kind of experiment: Inhibition of equine serum BuChE at 0.8 mM by STD-NMR spectroscopy. The procedure, abridged:
(§2)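 STD-NMR with 5 μM equine BuChE in D2O; ligand stocks of 8.8 and 4.8 mM. Saturation times for buildup curves 0.25–5 s, total experiment time held at 6.5 s. Water suppression at 4.7 ppm, sweep width 20.03 ppm. Blanks checked for direct ligand saturation.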

Series [8] deals with T4, Cholinesterase. As to the kind of experiment: Inhibition of Equine serum BuChE assessed as inhibitory constants for binding the free enzyme using S-butyrylthiocholine iodide as a substrate by Cornish-Bowden plot analysis. The procedure, abridged: as §1
Series [9] concerns the target T2, Amine oxidase [flavin-containing] B. As to the kind of experiment: Inhibition of human MAO-B assessed as shielding effect on inhibitor […] at 0.016 mM incubated for 20 min by STD-NMR spectroscopy. The conditions noted are these: 16 µM. Put shortly: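 MAO-B incubated with the N-propargyl inhibitor and followed by 1H NMR, with spectra recorded every 5 min. The spectrum of inhibitor alone was compared with the inhibitor–enzyme mixture at 20 min, watching shifts of inhibitor protons, especially the propargyl proton. Ligand-only controls and blanks checked for direct saturation. Water suppression at 4.7 ppm.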

For series [10], the target named is Cholinesterase (Equus caballus) (UniProt P81908). As to the kind of experiment: Inhibition of equine serum BuChE at 1.47 mM by STD-NMR spectroscopy. Put shortly:
as §2

The structures appear in SMILES notation. Activity calls are given as the source filed them. The rule behind the calls is not given here.

T4 sequence (P81908 whole entry): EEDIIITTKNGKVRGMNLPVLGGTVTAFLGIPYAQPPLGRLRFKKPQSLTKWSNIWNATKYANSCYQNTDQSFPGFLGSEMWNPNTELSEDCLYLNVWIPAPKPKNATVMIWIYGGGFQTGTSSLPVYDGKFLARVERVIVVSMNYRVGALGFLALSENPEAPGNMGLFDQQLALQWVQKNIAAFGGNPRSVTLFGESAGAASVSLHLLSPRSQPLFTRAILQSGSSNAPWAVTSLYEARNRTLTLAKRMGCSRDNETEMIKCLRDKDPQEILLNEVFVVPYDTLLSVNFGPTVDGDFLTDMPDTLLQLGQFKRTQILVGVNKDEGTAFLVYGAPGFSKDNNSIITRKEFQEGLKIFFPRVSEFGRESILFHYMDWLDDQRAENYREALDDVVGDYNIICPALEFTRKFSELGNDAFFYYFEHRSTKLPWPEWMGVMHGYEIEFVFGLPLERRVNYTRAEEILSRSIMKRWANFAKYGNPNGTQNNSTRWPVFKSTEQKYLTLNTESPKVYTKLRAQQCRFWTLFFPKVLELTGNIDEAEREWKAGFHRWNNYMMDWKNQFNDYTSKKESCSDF
Cholinesterase (Equus caballus), sequence (P81908 whole entry): as above

For the compound `C#CCN(Cc1ccccc1)C1c2ccccc2OCC1(C)C` (configuration not stated), the inhibition at 1 µM was -10.6% in series [1] and 2.9% in series [2].

As a reminder, the IC50 is the concentration that inhibits the measured activity by half. A lower IC50 goes with higher potency. As for `CC1(C)COc2cc(F)c(F)cc2C1O` (configuration not stated), the IC50 is over 100 µM at Acetylcholinesterase [3] and 28 µM against Cholinesterase [4].

For `C#CCN(Cc1ccccc1)C1c2cccc(OC)c2OCC1(C)C` (configuration not stated), the inhibition at 1 µM was 4.3% in [1] and 14.7% in series [2].

With `CC1(C)COc2cc3ccccc3cc2C1O` (configuration not stated), the values for the IC50 against Acetylcholinesterase [3] and on Cholinesterase [4] were over 100 µM and 50 µM, respectively.

On to `CC1(C)COc2cc(F)ccc2C1O` (configuration not stated), for which the IC50 against Acetylcholinesterase [3] is over 100 µM; against Cholinesterase [4], 18 µM.

As to `NC1CCOc2ccccc21` (configuration not stated), the inhibition at 1 µM is -0.7% in series [1] and 4.8% in [2].

`O=C1CC(OCCCCCSC(=S)N2CCCCC2)Oc2ccccc21` (configuration not stated) returned an IC50 at Acetylcholinesterase [5] of 0.1 µM. That is a sub-micromolar value.

At Cholinesterase [4], `Cc1ccc2c(c1)C(N)C(C)(C)CO2` (configuration not stated) yielded an IC50 of 67 µM.

Turning to `CC1(C)COc2cc(F)ccc2C1=O`, the IC50 on Acetylcholinesterase [3] and against Cholinesterase [4] was over 100 µM throughout.

For the compound `CC1(C)COc2c(OC(F)(F)F)cccc2C1=O`, the IC50 was over 100 µM against Acetylcholinesterase [3] and 4.3 µM on Cholinesterase [4].

Broadly, the Ki is the equilibrium dissociation constant of an inhibitor or competing ligand from its target. Take `COc1cccc2c1OCC(C)(C)C2N` (configuration not stated): the Ki at Cholinesterase [6] came to 19.1 µM; at Cholinesterase [8], 9 µM. Besides, the inhibition at 1 µM in series [1] was -0.7%; in series [2] it was 4.3%. In addition, in [7], the inhibition entry was “Active”. At Cholinesterase [4], this compound gave an IC50 of 7.6 µM.

`CCOc1cc(C#N)cc2c1OCC(C)(C)C2O` (configuration not stated): the figures for the IC50 against Acetylcholinesterase [3] and at Cholinesterase [4] were over 100 µM and 7.3 µM, respectively.

Take `COc1cccc2c1C(O)C(C)(C)CO2` (configuration not stated): the results for the inhibition at 1 µM in series [1] and in series [2] were 11.5% and 5.3%, respectively. Also, the concentration for half-maximal inhibition (IC50) against Acetylcholinesterase [3] and against Cholinesterase [4] was over 100 µM each time.

With `C#CCNC1c2cccc(OC)c2OCC1(C)C` (configuration not stated), the figures for the inhibition at 1 µM in [1] and in series [2] were 4.6% and 13.8%, respectively.

On to `CC1(C)COc2ncccc2C1=O`, for which the IC50 against Acetylcholinesterase [3] and at Cholinesterase [4] was over 100 µM throughout.

For the compound `CC1(C)COc2ccc3ccccc3c2C1N` (configuration not stated), the inhibition at 1 µM was 12.5% in [1] and 2.7% in series [2]. This compound returned an IC50 at Cholinesterase [4] of 52 µM.

In the case of `Cc1ccc2c(c1)C(O)C(C)(C)CO2` (configuration not stated), the IC50 on Acetylcholinesterase [3] and against Cholinesterase [4] was over 100 µM throughout.

For `CC1(C)COc2cc3ccccc3cc2C1N` (configuration not stated), the results for the Ki at Cholinesterase [6] and at Cholinesterase [8] were 11 µM and 18 µM, respectively. The inhibition at 1 µM worked out at 13.3% in series [1] and 7.5% in [2]. In addition, the 50% inhibitory concentration (IC50) at Cholinesterase [4] was 8.9 µM.

`COc1cccc2c1C(=O)C(C)(C)CO2`: the inhibition at 1 µM came to 12.1% in series [1] and 5.9% in series [2]. For the same compound, the IC50 against Acetylcholinesterase [3] was over 100 µM; against Cholinesterase [4] it was 12 µM.

In the case of `CC1(C)COc2cc3ccccc3cc2C1=O`, the inhibition at 1 µM turned out to be 16.4% in series [1] and 27.7% in [2]. For the same compound, the concentration for half-maximal inhibition (IC50) on Acetylcholinesterase [3] was over 100 µM; against Cholinesterase [4], 3.1 µM.

As for `C#CCNC1c2cc(C)ccc2OCC1(C)C` (configuration not stated), the inhibition at 1 µM in series [1] is -9.4%; in [2], -6.8%.

`CC1(C)COc2ccc(F)cc2C1O` (configuration not stated): the inhibition at 1 µM in [1] is 16.5%; in [2], 8.3%. Besides, the IC50 at Acetylcholinesterase [3] and at Cholinesterase [4] was over 100 µM throughout.

Take `CC1(C)COc2cc(F)c(F)cc2C1=O`: the IC50 at Acetylcholinesterase [3] and at Cholinesterase [4] was over 100 µM each time.

On to `CC1(C)COc2ccc(C#N)cc2C1O` (configuration not stated), for which the IC50 against Acetylcholinesterase [3] was over 100 µM; against Cholinesterase [4], 18 µM.

Consider `CC1(C)COc2ccc(F)cc2C1=O`, for which the IC50 against Acetylcholinesterase [3] is over 100 µM; against Cholinesterase [4], 33 µM.

As for `CC1(C)COc2ccccc2C1O` (configuration not stated), the figures for the inhibition at 1 µM in [1] and in series [2] were 24.3% and 8%, respectively. Also, the results for the IC50 at Acetylcholinesterase [3] and at Cholinesterase [4] were over 100 µM and 40 µM, respectively.

For `C[C@H](NCc1ccc(OCc2cccc(F)c2)cc1)C(N)=O` [SAFINAMIDE], the inhibition at 1 µM in series [1] is 1.8%.

For the compound `C#CCN(C)CCCOc1ccc(Cl)cc1Cl` [CLORGILINE], the inhibition at 1 µM in series [1] is 99.8%.

As for `CC1(C)COc2ccc3ccccc3c2C1O` (configuration not stated), the IC50 was over 100 µM on Acetylcholinesterase [3] and 33 µM on Cholinesterase [4].

Take `CC1(C)COc2c(ccc3cccnc23)C1=O`: the values for the inhibition at 1 µM in [1] and in series [2] were 14.8% and 4.8%, respectively. The IC50 at Acetylcholinesterase [3] is over 100 µM; on Cholinesterase [4], 6.4 µM.

With `CC1(C)COc2ccccc2C1N` (configuration not stated), the inhibition at 1 µM in [1] was -3.8%; in series [2] it was 3.7%. On Cholinesterase [4], this compound had an IC50 of 38 µM.

Take `C#CCNC1c2ccccc2OCC1(C)C` (configuration not stated): the inhibition at 1 µM in [2] worked out at 11.6%. Moreover, the “inhibition (INH)” value in [9] is listed as “Active”.

On to `CC1(C)COc2c(ccc3cccnc23)C1O` (configuration not stated), for which the inhibition constant Ki was found to be 13.7 µM at Cholinesterase [6] and 7.2 µM on Cholinesterase [8]. The IC50 is over 100 µM against Acetylcholinesterase [3] and 5 µM against Cholinesterase [4].

For `CCOc1cc(C#N)cc2c1OCC(C)(C)C2=O`, the inhibition at 1 µM in [1] turned out to be 20.5%; in series [2] it was 4.7%. Also, the IC50 against Acetylcholinesterase [3] and at Cholinesterase [4] was over 100 µM throughout.

On to `CC1(C)COc2ccccc2C1=O`, for which the inhibition at 1 µM in series [1] was found to be 9.7%; in series [2], 9.2%. The values for the IC50 on Acetylcholinesterase [3] and against Cholinesterase [4] were over 100 µM and 43 µM, respectively.

With `CC1(C)COc2ccc3ccccc3c2C1=O`, the Ki on Cholinesterase [6] amounted to 6.7 µM; on Cholinesterase [8], 2 µM. Further, the inhibition at 1 µM came to 23.2% in [1] and 5.1% in series [2]. The IC50 against Acetylcholinesterase [3] is over 100 µM; on Cholinesterase [4], 2.9 µM. Further, the inhibition result in series [10] is “Active”.

Consider `COc1cccc2c1OCC(C)(C)C2=O`, for which the half-maximal inhibitory concentration (IC50) on Acetylcholinesterase [3] and against Cholinesterase [4] was over 100 µM in each case.
